Molecules are shown by their SMILES.

This data set can be described thus: Toxicity liver stage against HepG2, at 10uM. To be noted: human, HepG2-A16-CD81EGFP cells; read-out: INHIBITION
Details: test concentration 10 uM, cell line HepG2-A16-CD81EGFP. Format: cell-based. In outline: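 Uninfected HepG2-A16-CD81EGFP cells, 3 × 10^3 per well, 1536-well, plated on prespotted compound at 10 μM final, parasite-free screening media added to match infected plates; puromycin 10 μM positive, DMSO 0.5% negative; run in parallel with 48 h PbLuc assay at 37 °C, 5% CO2; viability by CellTiter-Glo luminescence, normalized to controls.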
Consider `COC(=O)[C@@H](NC(=O)Nc1ccc(C(C)=O)cc1)C(C)C`, for which the cytotoxicity at 10 µM turned out to be 10.1%.

As for `c1ccc(CNC[C@H]2Cn3ccnc3CO2)cc1`, the cytotoxicity at 10 µM is -5.25%.

Turning to `c1cc(-c2c[nH]c([C@@H]3COCCN3C3CCCCC3)n2)ccn1`, the cytotoxicity at 10 µM worked out at 7.66%.

`CN1C(=O)COc2ccc(NC(=O)CCc3nc4cccnc4[nH]3)cc21`: the cytotoxicity at 10 µM was -1.23%.

`COCCn1cc(CCC(=O)Nc2c(C)nn(C)c2C)c2ccccc21`: the cytotoxicity at 10 µM is -177%.

Regarding `COc1ccc(-c2n[nH]c(C)c2CC(=O)NCC2CCCO2)cc1` (stereo not given), the cytotoxicity at 10 µM was -11.6%.

Take `Cc1nc(N2CCOCC2)nc2c1CCN(C(=O)N1CCCC1)CC2`: the cytotoxicity at 10 µM was 0.64%.

Regarding `CS(=O)(=O)N1C[C@@H]2COC[C@@H](CC(=O)N3CCCO3)[C@@H]2C1`, the cytotoxicity at 10 µM worked out at 11.1%.

On to `CN(C)C(=O)COCc1ncn2c1CN(c1ncc(F)cn1)CCC2`, for which the cytotoxicity at 10 µM came out at 6.01%.

Regarding `CC(C)C(=O)N1CCCC12CCCN(C(=O)c1ccno1)C2` (stereo not given), the cytotoxicity at 10 µM was 5.35%.

On to `Cc1nnc([C@@H]2CCO[C@@H]3CCN(C(=O)Cc4ccccn4)C[C@@H]32)o1`, for which the cytotoxicity at 10 µM was found to be 10.1%.

Consider `Cn1cc(CN2CCO[C@H]3CN(Cc4ccco4)C[C@H]32)cn1`, for which the cytotoxicity at 10 µM is -140%.

`c1cncc(COCC2CN(Cc3ccncc3)Cc3ccnn3C2)c1` (stereo not given): the cytotoxicity at 10 µM was -135%.

With `O=c1[nH]nc2c(S(=O)(=O)N3CCN(c4ccc(F)cc4)CC3)cccn12`, the cytotoxicity at 10 µM is 11.8%.

On to `c1cc(C2CCN(c3cncnc3)CC2)ccn1`, for which the cytotoxicity at 10 µM came to 2.58%.

Consider `COCC(=O)N1CCC(O)(CN2CCN(c3ccccc3)CC2)C1` (stereo not given), for which the cytotoxicity at 10 µM was -2.38%.

As for `Cc1ccc2cc(CNCCN3CCCC3)c(=O)[nH]c2c1`, the cytotoxicity at 10 µM is -1.89%.

As to `Cc1nccc(CN2CC[C@@]3(CCCN3Cc3ccccc3)[C@@H](O)C2)n1`, the cytotoxicity at 10 µM is -6.05%.

As for `COCc1cc(O)nc(C2CCCN(Cc3ccc(F)cc3)C2)n1` (stereo not given), the cytotoxicity at 10 µM is -9.88%.

Regarding `CC(=O)N1CCN([C@@H]2CC[C@@H](N(C)C(=O)C3CCCCC3)[C@H]2O)CC1`, the cytotoxicity at 10 µM was -10.6%.

`O=C(COc1cc(Cl)cc(Cl)c1)NCc1nncn1C1CC1`: the cytotoxicity at 10 µM is -11.5%.

Consider `CCCc1nc(CN(CCO)Cc2cc(Br)ccc2F)no1`, for which the cytotoxicity at 10 µM is -5.1%.

In the case of `CN(CCO)Cc1cc(=O)n2cc(Br)ccc2n1`, the cytotoxicity at 10 µM is -6.69%.

Turning to `CCSCc1ccnc(NC(=O)C2CCOC2)c1` (stereo not given), the cytotoxicity at 10 µM amounted to 0.841%.

With `Cc1nn(C)c2ncc(CNCCc3ccccn3)cc12`, the cytotoxicity at 10 µM worked out at 4.13%.

As to `Cc1ccc(C(=O)N(CC(=O)O)CC(C)C)cc1F`, the cytotoxicity at 10 µM was -4.07%.

For the molecule `O=C(Nc1ccc(-n2ccc(C(=O)O)n2)cc1)c1ccccc1`, the cytotoxicity at 10 µM is -139%.

As to `COCCCOc1ccc(C(=O)N(C)CCC(C)C)cn1`, the cytotoxicity at 10 µM amounted to 6.19%.

Regarding `Cc1nn(C)c(C)c1C(=O)N1CCN(C(=O)CC2CCCCC2)CC1`, the cytotoxicity at 10 µM was -2.55%.

As to `CN1CCOC(CNCC(=O)NCCC2=CCCCC2)C1` (stereo not given), the cytotoxicity at 10 µM is -3.57%.

Take `CCOc1cccc(CNc2cnn(CC(C)C)c2CC)c1`: the cytotoxicity at 10 µM stood at 2.93%.

As to `CCc1cnc(CNc2cccc3c2CCN(S(=O)(=O)CC)C3)o1`, the cytotoxicity at 10 µM was -52.5%.

As to `Cc1noc(CCCC(=O)NCC(c2ccco2)N2CCCCC2)n1` (stereo not given), the cytotoxicity at 10 µM is 13.1%.

With `Cc1nc(CCCNC(=O)c2c(F)cccc2Br)n[nH]1`, the cytotoxicity at 10 µM was -1.39%.

Consider `COC(=O)CCNC(=O)c1c[nH]cc1-c1cccc(OC)c1`, for which the cytotoxicity at 10 µM worked out at 4.89%.

Regarding `CC(C)COC(=O)N1CCCN(Cc2nnc(C(C)(C)C)o2)CC1`, the cytotoxicity at 10 µM was 11.1%.

With `CCCc1nc(CN2CCCC2Cn2cccn2)cs1` (stereo not given), the cytotoxicity at 10 µM is -4.45%.

On to `Cc1csc(C2CCCCN2C(=O)CCn2cncn2)n1` (stereo not given), for which the cytotoxicity at 10 µM is -6.32%.

As to `O=C(c1cc(F)cc2[nH]cnc12)N1CCCC1Cn1cccn1` (stereo not given), the cytotoxicity at 10 µM amounted to 7.39%.

As to `CCC(Nc1ccc(Oc2cccc(C#N)c2)cc1)C(N)=O` (stereo not given), the cytotoxicity at 10 µM was found to be 35.2%.

As for `O=S(=O)(Nc1cn[nH]c1)c1ccc(F)c(Br)c1`, the cytotoxicity at 10 µM was -11.5%.

For `CS(=O)(=O)Cc1ccc(NC(=O)Cc2cccnc2)cc1F`, the cytotoxicity at 10 µM came out at 1.34%.

Regarding `O=C(CCN1C(=O)CCC1=O)Nc1ccc(OCC(F)(F)F)nc1`, the cytotoxicity at 10 µM was -13.4%.

In the case of `CC(NCc1ccc(C(C)(C)C)cc1)c1ccc(S(C)(=O)=O)cc1` (stereo not given), the cytotoxicity at 10 µM amounted to 14.5%.

With `N#CCc1ccc(OCC(=O)NS(=O)(=O)c2ccc(Cl)s2)cc1`, the cytotoxicity at 10 µM was 6.41%.

On to `CC(=O)Nc1ccc(C(=O)N(C)Cc2cccc(F)c2)s1`, for which the cytotoxicity at 10 µM was determined as 2.82%.

As for `CC(CNC(=O)c1ccn(-c2ccc(F)cc2)n1)Cn1cccn1` (stereo not given), the cytotoxicity at 10 µM was -41.4%.

Take `c1cncc(OCCNC2Cc3ccccc3C2)c1`: the cytotoxicity at 10 µM was found to be 4.32%.

`CC(CN1CCOCC1)NC(=O)c1cccc2cn[nH]c12` (stereo not given): the cytotoxicity at 10 µM is -7.18%.

For `CC(C)c1ccc(-n2cc(O)c(C(=O)N3CCC(C(N)=O)CC3)n2)cc1`, the cytotoxicity at 10 µM was -52.6%.

In the case of `Cc1c(C(=O)NC2CC(C)(C)NC(C)(C)C2)cnn1-c1ccc(F)cc1`, the cytotoxicity at 10 µM was -45.7%.

Turning to `Cc1cnn(CC2CCCN2C(=O)Cc2cn3ccsc3n2)c1` (stereo not given), the cytotoxicity at 10 µM was -10.1%.

In the case of `CN(Cc1cccc(OC(F)(F)F)c1)C(=O)c1ccncc1F`, the cytotoxicity at 10 µM was found to be 3.76%.

Consider `O=C(NCCOc1ncc(Cl)cc1Cl)c1ccncc1`, for which the cytotoxicity at 10 µM was 7.18%.

For the molecule `Cc1nc(CN2CCC3(C2)CN(C(=O)c2conc2C)C3)cs1`, the cytotoxicity at 10 µM was -105%.

As to `COCCN1CC(=O)c2sc(NC(C)C)nc2C1`, the cytotoxicity at 10 µM is -4.91%.

Take `OCCNc1nccc(-c2cn3nccc3nc2C2CCCCC2)n1`: the cytotoxicity at 10 µM was -0.085%.

Consider `c1ccc(-c2nc3c(c(NCc4nnc5n4CCC5)n2)CCNC3)cc1`, for which the cytotoxicity at 10 µM is -3.71%.

As to `COc1ccccc1S(=O)(=O)N1CCN(C)[C@@H]2CS(=O)(=O)C[C@@H]21`, the cytotoxicity at 10 µM was determined as 19.3%.

Consider `CCOc1ccc(CN(CCOC)C(=O)c2ccncc2Cl)cc1`, for which the cytotoxicity at 10 µM came out at 5.82%.

`Cc1noc(C)c1CN(C)Cc1cnc(N2CCOCC2)nc1`: the cytotoxicity at 10 µM is -2.28%.

Take `CC(C)(O)CCc1cccc(C(=O)NCC2CN(S(C)(=O)=O)CCO2)c1` (stereo not given): the cytotoxicity at 10 µM was 2.29%.

Consider `CCN1CC(CN(C)Cc2nc(-c3ccoc3)oc2C)CC1=O` (stereo not given), for which the cytotoxicity at 10 µM was -5.13%.

In the case of `c1ccc(CN2CCC(Nc3ncnc4c3CCNCC4)C2)cc1` (stereo not given), the cytotoxicity at 10 µM was found to be 8.03%.

On to `COCCN(C)C[C@@H]1CN(C(=O)c2ccc(O)c(C)c2)C[C@@H]1CO`, for which the cytotoxicity at 10 µM was -11.8%.

`Cc1cc(C)c2[nH]c(=O)c(CN3CCCC(O)(CO)C3)cc2c1` (stereo not given): the cytotoxicity at 10 µM was -2.25%.

With `Cc1c(C(=O)NCC2CCN(Cc3ccco3)C2)[nH]c2ccccc12` (stereo not given), the cytotoxicity at 10 µM is 6.32%.

Turning to `Cc1sc2nc(CCN)nc(N3CCC(N4CCCC4)CC3)c2c1C`, the cytotoxicity at 10 µM is -51.6%.

Turning to `CC(C)N1CC2(CCC1=O)CCN(C(=O)c1cccc(F)c1F)CC2`, the cytotoxicity at 10 µM was -18.5%.

In the case of `Cc1nccc(CN2CCC(c3nnsc3S(C)(=O)=O)CC2)n1`, the cytotoxicity at 10 µM turned out to be 2.86%.

Consider `CCNC(=O)N(C)C(c1cccc(F)c1)c1ccccn1` (stereo not given), for which the cytotoxicity at 10 µM is -11.6%.

As for `COc1ccc(C(=O)N2CCCCC2c2nc(C)cs2)nn1` (stereo not given), the cytotoxicity at 10 µM was -6.77%.

`O=C(c1ccc(N2CCCC2)nn1)N1CCCC(n2cccn2)C1` (stereo not given): the cytotoxicity at 10 µM is -5.58%.

Consider `CCN(CC)C(=O)c1nnn(-c2ccc(C)cc2)c1C1CC1`, for which the cytotoxicity at 10 µM is -8.35%.

As to `Cn1ncc2c(=O)[nH]c(N3CCN(C(=O)c4ccsc4)CC3)nc21`, the cytotoxicity at 10 µM was -6.17%.

Turning to `Cc1nccn1CC1CCCN1S(=O)(=O)Cc1ccccc1` (stereo not given), the cytotoxicity at 10 µM was -18%.

For `CC(O)CN1CCN(C(=O)c2ccc(N(C)C)nc2)CC1` (stereo not given), the cytotoxicity at 10 µM is -9.78%.

For the molecule `N#Cc1ccccc1OCCN1CCn2c(nnc2C2CC2)C1`, the cytotoxicity at 10 µM is 2.94%.

For the molecule `O=C(Cc1csc(-c2nnc[nH]2)n1)N1CCCC1Cn1cccn1` (stereo not given), the cytotoxicity at 10 µM is -2.48%.

With `CCCc1nc(CN2CCCC(Cn3cncn3)C2)no1` (stereo not given), the cytotoxicity at 10 µM is -4.02%.

Take `Cc1cnn(CC2CCCN2C(=O)c2ccc3[nH]nnc3c2)c1` (stereo not given): the cytotoxicity at 10 µM amounted to 1.03%.

For `Cc1nc(C)n(CC2CCCN(CCNC(=O)OC(C)(C)C)C2)n1` (stereo not given), the cytotoxicity at 10 µM was 1.08%.

Turning to `CCC(CN1CCOCC1)n1cncc1-c1ccc2c(c1)CCCN2C` (stereo not given), the cytotoxicity at 10 µM turned out to be 8.9%.

As to `NCc1ccccc1Sc1ccc(O)cc1`, the cytotoxicity at 10 µM was found to be 1.31%.

Regarding `Cc1c(Br)cccc1C(=O)NCC1CCNCC1`, the cytotoxicity at 10 µM is -16%.

As for `Cc1cnccc1-c1cnn(CCNC(=O)C(C)(C)C)c1C1CC1`, the cytotoxicity at 10 µM is -0.459%.

Take `Cc1ccc(CN2CCC3(CC2)C(=O)N(CC(C)C)CCN3C)o1`: the cytotoxicity at 10 µM is -0.508%.

On to `Cc1nccn1CCC1CCNCC1`, for which the cytotoxicity at 10 µM was -2.36%.

Take `Cc1cnc(N2CC[C@H]3[C@H](C[C@@H](CN(C)C)N3C)C2)nc1`: the cytotoxicity at 10 µM came to 5.71%.

Turning to `CN(C)CCNC(=O)[C@H]1C[C@H]2CN(c3ncccn3)C[C@H]2N1C`, the cytotoxicity at 10 µM stood at 9.52%.

Turning to `Cc1cccc(CN2C[C@@H]3OCCN(CC(=O)N(C)C)[C@@H]3C2)c1`, the cytotoxicity at 10 µM is -110%.

For the molecule `Cc1cc(C(=O)N2CC[C@H]3[C@H](C[C@@H](CN4CCCC4)N3C)C2)c(C)o1`, the cytotoxicity at 10 µM is 9.97%.

As to `CS(=O)(=O)N1CCC2(CC1)CN(CC1CCOC1)c1ccccc12` (stereo not given), the cytotoxicity at 10 µM is -108%.

Consider `CS(=O)(=O)N1CC[C@H]2OCC[C@@]2(C(=O)NCc2ccccn2)C1`, for which the cytotoxicity at 10 µM was -84.7%.

Consider `Cc1ccc(-c2cc(C3=NC(=CN4CCN(C)CC4)NO3)[nH]n2)s1`, for which the cytotoxicity at 10 µM is -9.45%.

These data come from ChEMBL document CHEMBL4513216, “Probing the Open Global Health Chemical Diversity Library for Multistage-Active Starting Points for Next-Generation Antimalarials” (ACS Infect Dis, 2020).
